# Measurements taken from ChEMBL document CHEMBL1156597, “Structure-activity relationship of kahalalide F synthetic analogues” (J Med Chem, 2008).
# Columns and labels:
# DU-145 = assay: Cytotoxicity against human DU145 cells after 48 hrs by SRB assay; assay type: functional, cell-based; settings: Homo sapiens, DU-145, 48 h; for CC50: read-out: LC50 (the source's name)
# Method in brief: (§1)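 Cells grown in RPMI 1640 with 10% FBS and penicillin/streptomycin at 37 °C and 5% CO₂, trypsinized, then seeded at 5 × 10³/well. After 18 h drug-free attachment, samples in DMSO/EtOH/PBS (0.5:0.5:99) were added for 48 h continuous exposure. Cells were fixed with cold TCA (1 h, 4 °C) and stained with SRB (10 min). Tris-solubilized stain read at 490 nm. Triplicate wells, mean ± SD; GI₅₀ derived.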
# LNCaP = assay: Cytotoxicity against human LNcaP cells after 48 hrs by SRB assay; assay type: functional; settings: for CC50: read-out: LC50 (the source's name); method in brief: as §1
# [1] = Cytotoxicity against human IGROV cells after 48 hrs by SRB assay; assay type: functional; settings: for CC50: read-out: LC50 (the source's name); method in brief: as §1
# [2] = Cytotoxicity against human IGROV-ET cells after 48 hrs by SRB assay; assay type: functional; settings: for CC50: read-out: LC50 (the source's name); method in brief: as §1
# SK-BR-3 = assay: Cytotoxicity against human SKBR3 cells after 48 hrs by SRB assay; assay type: functional; settings: SK-BR-3, 48 h; for GI50: read-out: GI50; for CC50: read-out: LC50 (the source's name); method in brief: as §1
# SK-MEL-28 = assay: Cytotoxicity against human SK-MEL-28 cells after 48 hrs by SRB assay; assay type: functional, cell-based; settings: Homo sapiens, SK-MEL-28, 48 h; for CC50: read-out: LC50 (the source's name); method in brief: as §1
# A549 = assay: Cytotoxicity against human A549 cells after 48 hrs by SRB assay; assay type: functional, cell-based; settings: Homo sapiens, A549, 48 h; for GI50: read-out: GI50; method in brief: as §1
# K562 = assay: Cytotoxicity against human K562 cells after 48 hrs by SRB assay; assay type: functional; settings: K562, 48 h; for CC50: read-out: LC50 (the source's name); method in brief: as §1
# PANC-1 = assay: Cytotoxicity against human PANC1 cells after 48 hrs by SRB assay; assay type: functional; settings: PANC-1, 48 h; for CC50: read-out: LC50 (the source's name); method in brief: as §1
# HT-29 = assay: Cytotoxicity against human HT29 cells after 48 hrs by SRB assay; assay type: functional, cell-based; settings: Homo sapiens, HT-29, 48 h; for CC50: read-out: LC50 (the source's name); method in brief: as §1
# LoVo [3] = assay: Cytotoxicity against human LoVo cells after 48 hrs by SRB assay; assay type: functional; settings: for CC50: read-out: LC50 (the source's name)
# LoVo [4] = assay: Cytotoxicity against human doxorubicin resistant LoVo cells after 48 hrs by SRB assay; assay type: functional; settings: for CC50: read-out: LC50 (the source's name); method in brief: as §1
# HeLa = assay: Cytotoxicity against human HeLa cells after 48 hrs by SRB assay; assay type: functional; settings: for CC50: read-out: LC50 (the source's name); method in brief: as §1
# [5] = Cytotoxicity against human HeLa-APL cells after 48 hrs by SRB assay; assay type: functional; method in brief: as §1
SMILES,CC50 (DU-145),CC50 (LNCaP),GI50 ([1]; read-out: GI50),CC50 [1],GI50 ([2]; read-out: GI50),CC50 [2],TGI (SK-BR-3),GI50 (SK-BR-3),CC50 (SK-BR-3),CC50 (SK-MEL-28),LC50 (A549),CC50 (K562),CC50 (PANC-1),GI50 (HT-29),TGI (HT-29),CC50 (HT-29),CC50 (LoVo [3]),CC50 (LoVo [4]),CC50 (HeLa),LC50 (concentration giving 50% net cell kill) [5],further results
C/C=C1\NC(=O)[C@H](Cc2c[nH]c3ccccc23)NC(=O)[C@@H](C(C)C)NC(=O)[C@@H]([C@H](C)CC)NC(=O)[C@H](NC(=O)[C@H](NC(=O)[C@H](CCCN)NC(=O)[C@H]2CCCN2C(=O)[C@H](NC(=O)[C@@H](NC(=O)[C@@H](NC(=O)[C@H](NC(=O)CCCC(C)C)C(C)C)[C@@H](C)O)C(C)C)C(C)C)[C@H](C)CC)[C@H](C)OC(=O)[C@H](C(C)C)NC1=O,785 nM,1400 nM,87.5 nM,57.4 nM,461 nM,418 nM,383 nM,345 nM,425 nM,1390 nM,1380 nM,2550 nM,2390 nM,1050 nM,1510 nM,1190 nM,1.43 µM,1470 nM,935 nM,975 nM,GI50 (DU-145): 823 nM; GI50 (DU-145; read-out: GI50): 832 nM; GI50 (LNCaP): 2060 nM; TGI (LNCaP): 1610 nM; GI50 [1]: 71.8 nM; GI50 [2]: 439 nM; TGI (A549): 1490 nM; GI50 (A549): 1610 nM; GI50 (K562): 4.84 µM; TGI (K562): 4.7 µM; GI50 (LoVo [3]): 628 nM; TGI (LoVo [3]): 957 nM; GI50 (LoVo [4]): 507 nM; TGI (LoVo [4]): 659 nM; GI50 (HeLa): 1360 nM; TGI (HeLa): 1130 nM; GI50 [5]: 1360 nM; TGI [5]: 1150 nM
C/C=C1\NC(=O)[C@H](Cc2ccccc2)NC(=O)[C@@H](C(C)C)NC(=O)[C@@H]([C@H](C)CC)NC(=O)[C@H](NC(=O)[C@H](NC(=O)[C@H](CCCN)NC(=O)[C@H]2CCCN2C(=O)[C@H](NC(=O)[C@@H](NC(=O)[C@@H](NC(=O)[C@H](NC(=O)C2CCC(C)CC2)C(C)C)[C@@H](C)O)C(C)C)C(C)C)[C@H](C)CC)[C@H](C)OC(=O)[C@H](C(C)C)NC1=O (some centres not stated),839 nM,1260 nM,526 nM,441 nM,598 nM,426 nM,298 nM,350 nM,1030 nM,1100 nM,1340 nM,1810 nM,2300 nM,551 nM,554 nM,642 nM,3.2 µM,319 nM,892 nM,977 nM,GI50 (DU-145): 788 nM; GI50 (DU-145; read-out: GI50): 690 nM; GI50 (LNCaP): 1070 nM; TGI (LNCaP): 1170 nM; GI50 [1]: 477 nM; GI50 [2]: 503 nM; TGI (SK-MEL-28): 1060 nM; GI50 (SK-MEL-28; read-out: GI50): 1010 nM; TGI (A549): 1180 nM; GI50 (A549): 1040 nM; GI50 (PANC-1): 2.66 µM; TGI (PANC-1): 4.53 µM; GI50 (LoVo [3]): 244 nM; TGI (LoVo [3]): 280 nM; GI50 (LoVo [4]): 340 nM; TGI (LoVo [4]): 329 nM; GI50 (HeLa): 904 nM; TGI (HeLa): 897 nM; GI50 [5]: 633 nM; TGI [5]: 810 nM
C/C=C1\NC(=O)[C@H](Cc2ccccc2)NC(=O)[C@@H](C(C)C)NC(=O)[C@@H]([C@H](C)CC)NC(=O)[C@H](NC(=O)[C@H](NC(=O)[C@H](CCCN)NC(=O)[C@H]2CCCN2C(=O)[C@H](NC(=O)[C@@H](NC(=O)[C@@H](NC(=O)[C@H](NC(=O)CCCC(C)C)C(C)C)[C@@H](C)O)[C@@H](C)O)C(C)C)[C@H](C)CC)[C@H](C)OC(=O)[C@H](C(C)C)NC1=O,1690 nM,1400 nM,,859 nM,1910 nM,644 nM,2430 nM,2070 nM,1060 nM,1860 nM,1820 nM,1930 nM,2320 nM,11000 nM,8870 nM,2370 nM,3.77 µM,2820 nM,1380 nM,1450 nM,TGI [2]: 1750 nM; GI50 (PANC-1): 5.51 µM; TGI (PANC-1): 4.56 µM; GI50 (LoVo [3]): 2970 nM; TGI (LoVo [3]): 3350 nM; GI50 (LoVo [4]): 2990 nM; TGI (LoVo [4]): 2900 nM
C/C=C1\NC(=O)[C@@H](Cc2ccccc2)NC(=O)[C@H](C(C)C)NC(=O)[C@H]([C@H](C)CC)NC(=O)[C@@H](NC(=O)[C@@H](NC(=O)[C@@H](CCCN)NC(=O)[C@@H]2CCCN2C(=O)[C@@H](NC(=O)[C@H](NC(=O)[C@H](NC(=O)[C@@H](NC(=O)CCCC(C)C)C(C)C)[C@@H](C)O)C(C)C)C(C)C)[C@H](C)CC)[C@H](C)OC(=O)[C@H](C(C)C)NC1=O,10600 nM,4920 nM,161000 nM,72000 nM,,2130 nM,,,1690 nM,1770 nM,1920 nM,25300 nM,8900 nM,,,3790 nM,5.54 µM,4080 nM,1910 nM,2360 nM,TGI [1]: 134 µM; GI50 (K562): 2.53 µM; TGI (K562): 10.5 µM
